According to ChEMBL document CHEMBL1124636, “3,4-Dihydro-2H-1-benzopyran-2-carboxylic acids and related compounds as leukotriene antagonists” (J Med Chem, 1989):
pIC50: −log10 of the molar value. One block for each molecule: values may come before it. Active and inactive are the calls of the source. The rule behind the calls is not given here.

Legend:
[1] = tested on: Cysteinyl leukotriene receptor (Cavia porcellus); test: Inhibitory activity of compound to block binding of radiolabeled leukotriene D4 to receptor sites in homogenized guinea pig lung at 10 uM
[2] = target: T1, Cysteinyl leukotriene receptor 1 (Cavia porcellus) (UniProt Q2NNR5); test: (§1) Inhibition of leukotriene D4 induced bronchoconstriction in anesthetized guinea pigs after intravenous administration at a dose of 10 mg/kg; assay type: functional, organism-based; set-up: dose 10 mg/kg
T1 sequence (whole entry): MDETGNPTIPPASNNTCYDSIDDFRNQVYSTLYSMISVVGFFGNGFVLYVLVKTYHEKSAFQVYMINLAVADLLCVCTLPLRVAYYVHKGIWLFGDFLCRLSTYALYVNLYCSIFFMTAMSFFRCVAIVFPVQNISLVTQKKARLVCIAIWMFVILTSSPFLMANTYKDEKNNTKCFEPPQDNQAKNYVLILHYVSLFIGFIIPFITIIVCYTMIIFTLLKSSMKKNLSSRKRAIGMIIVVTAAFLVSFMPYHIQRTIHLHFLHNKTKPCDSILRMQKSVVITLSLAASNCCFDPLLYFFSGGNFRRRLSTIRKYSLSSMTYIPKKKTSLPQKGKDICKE
How it was run: (§2)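 Male Hartley guinea pigs, 400–600 g, urethane 2 g/kg ip, jugular cannula, propranolol 0.1 mg/kg iv 5 min before challenge, succinylcholine 1.2 mg/kg iv, ventilated. Vehicle or drug iv 30 s before LTD4 25 µg/kg iv; tracheal pressure change.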

Cavia porcellus [3] = species on record: Cavia porcellus; test: In vitro activity to inhibit leukotriene D4 induced contraction of guinea pig trachea; assay type: functional; details: read-out: pA2 (converted)
How it was run: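 Guinea pig tracheal smooth muscle contracted by LTD4; pA2 and Schild slope reported.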

Cavia porcellus [4] = test: In vivo guinea pig bronchoconstriction against leukotriene C4 when administered a compound dose (mg/kg) intravenously; assay type: functional; details: Lung, iv, read-out: ID50 (the source's name)
Cavia porcellus [5] = species on record: Cavia porcellus; test: Activity against histamine induced bronchoconstriction in guinea pig, no significant inhibition at concentration of 1% by aerosol; NA means inactive; assay type: functional, organism-based
[6] = target: Dual specificity calcium/calmodulin-dependent 3',5'-cyclic nucleotide phosphodiesterase 1A (Bos taurus, UniProt P14100); test: Inhibition of bovine heart Phosphodiesterase 1A
Sequence of Dual specificity calcium/calmodulin-dependent 3',5'-cyclic nucleotide phosphodiesterase 1A (P14100 whole entry): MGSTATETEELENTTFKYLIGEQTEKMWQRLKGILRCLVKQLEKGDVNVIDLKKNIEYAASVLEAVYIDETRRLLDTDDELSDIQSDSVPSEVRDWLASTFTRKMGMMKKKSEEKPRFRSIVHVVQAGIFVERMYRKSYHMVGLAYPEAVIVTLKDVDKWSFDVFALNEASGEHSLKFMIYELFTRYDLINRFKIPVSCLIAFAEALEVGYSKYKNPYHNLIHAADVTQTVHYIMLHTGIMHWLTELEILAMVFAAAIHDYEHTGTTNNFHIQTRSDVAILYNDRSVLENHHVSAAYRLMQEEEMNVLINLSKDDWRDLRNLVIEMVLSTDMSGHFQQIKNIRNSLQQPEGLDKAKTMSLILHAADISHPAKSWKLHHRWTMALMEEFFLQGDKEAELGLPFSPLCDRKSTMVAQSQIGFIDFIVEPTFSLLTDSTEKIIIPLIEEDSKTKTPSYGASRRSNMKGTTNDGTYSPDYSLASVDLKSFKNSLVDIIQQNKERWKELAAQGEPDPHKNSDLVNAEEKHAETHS

Cavia porcellus [7] = species on record: Cavia porcellus; test: Activity against platelet activating factor in guinea pig, no significant inhibition at concentration of 1% by aerosol; NA means inactive; assay type: functional, organism-based
Cavia porcellus [8] = test: Inhibition of leukotriene D4 induced bronchoconstriction in anesthetized guinea pigs after intravenous administration; assay type: functional; details: read-out: ID50 (the source's name)
How it was run: as §2

[9] = Inhibitory activity to inhibit Inophore-induced arachidonic acid metabolism (inhibition of PGE-2 formation) in rat; assay type: functional
How it was run: (§3)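 Rat peritoneal macrophages adhered 90 min at 37 °C, labeled with [14C]arachidonic acid 90 min, washed. Compound 30 min at 37 °C, then A23187 0.5 µM for 20 min. LTB4 and PGE2 in medium by radioimmunoassay.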

Cavia porcellus [10] = test: Activity against histamine induced bronchoconstriction in guinea pig, no significant inhibition when compound dose (10 mg/kg) given intravenously; NA means inactive; assay type: functional, organism-based
Cavia porcellus [11] = test: Duration of action of leukotriene E4 as time for inhibition to decrease to 40%, compound was administered at a dose of 10 mg/kg; assay type: functional
How it was run: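 Intravenous guinea pig bronchoconstriction with LTE4 challenge; drug 10 mg/kg iv. Duration taken as time for inhibition to fall to 40%.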

Cavia porcellus [12] = test: In vivo guinea pig bronchoconstriction against leukotriene D4 when administered a compound dose (mg/kg) intravenously; assay type: functional; details: Lung, iv, read-out: ID50 (the source's name)
How it was run: as §2

Cavia porcellus [13] = test: Duration of action of leukotriene D4 as time for inhibition to decrease to 40%, compound was administered at a concentration 1%, for 5 min by aerosol; assay type: functional
How it was run: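 Aerosol guinea pig bronchoconstriction with LTD4 challenge; drug given as 1% nebulized solution for 5 min. Duration taken as time for inhibition to fall to 40%.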

Cavia porcellus [14] = test: as §1; assay type: functional
How it was run: as §2

Cavia porcellus [15] = test: Duration of action of leukotriene D4 as time for inhibition to decrease to 40%, compound was administered at a dose of 10 mg/kg; assay type: functional
How it was run: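 Intravenous guinea pig bronchoconstriction with LTD4 challenge; drug 10 mg/kg iv. Duration taken as time for inhibition to fall to 40%.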

Cavia porcellus [16] = test: Time taken for inhibition of antigen induced bronchoconstriction in guinea pig to decrease to 40%, compound was administered at a concentration of 1%, for 5 min by aerosol; assay type: functional
How it was run: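 Aerosol guinea pig bronchoconstriction with antigen challenge; drug given as 1% nebulized solution for 5 min. Duration taken as time for inhibition to fall to 40%.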

[17] = target: T1, Cysteinyl leukotriene receptor 1 (Cavia porcellus); test: Inhibitory activity of compound to block binding of [3H]leukotriene D4 to Cysteinyl L-Cysteinyl leukotriene D4 receptor sites in homogenized guinea pig lung at 10 uM
How it was run: (§4)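 Lung from male Hartley guinea pigs (400–500 g), homogenized in sucrose/Tris pH 7.5 with protease inhibitors; 30000g membrane pellet in 10 mM PIPES pH 7.5, 50 mM NaCl. Binding: Tyrode, 0.1% BSA, 1 mM glycine, 1 mM cysteine, 3.5 nM [3H]LTD4, 100–200 µg protein, 20 °C, 30 min; glass-fiber filtration. Nonspecific with 10^-6 M LTD4. Triplicate screen at 10 µM; IC50 by linear regression.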

Rattus norvegicus = species on record: Rattus norvegicus; test: Inhibitory activity to inhibit Inophore-induced arachidonic acid metabolism (inhibition of LTB4 formation) in rat; assay type: functional, organism-based
How it was run: as §3

Cavia porcellus [18] = species on record: Cavia porcellus; test: In vitro activity to inhibit SRS-A induced contraction of guinea pig ileum
Cavia porcellus [19] = test: Activity against platelet activating factor in guinea pig, no significant inhibition when compound dose (10 mg/kg) given intravenously; NA means inactive; assay type: functional, organism-based
Cavia porcellus [20] = test: In vivo guinea pig bronchoconstriction against leukotriene E4 when administered a compound dose(mg/kg) intravenously; assay type: functional; details: Lung, iv, read-out: ID50 (the source's name)
[21] = target: T2, Cysteinyl leukotriene receptor 1 (Cavia porcellus, UniProt Q2NNR5); test: Inhibitory activity of compound to block binding of [3H]leukotriene D4 to Cysteinyl leukotriene D4 receptor sites in homogenized guinea pig lung
T2 sequence (Q2NNR5 whole entry): T1 sequence (whole entry)
How it was run: as §4

Cavia porcellus [22] = species on record: Cavia porcellus; test: Inhibitory activity to inhibit antigen induced bronchoconstriction in guinea pig; assay type: functional
Cavia porcellus [23] = test: (§5) Inhibition of leukotriene D4 induced bronchoconstriction in anesthetized guinea pigs after aerosol administration as 1% solution; assay type: functional
How it was run: (§6)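 Guinea pigs given propranolol 0.1 mg/kg iv 5 min before 5-min ultrasonic nebulizer exposure to aqueous, NaOH-neutralized drug (% w/v) or distilled water, breathing spontaneously. LTD4 50 µg/kg iv 30 s after exposure; tracheal pressure change.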

Cavia porcellus [24] = test: Duration of action of leukotriene E4 as time for inhibition to decrease to 40%, compound administered at a concentration of 1%,for 5 min by aerosol; assay type: functional
How it was run: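 Aerosol guinea pig bronchoconstriction with LTE4 challenge; drug given as 1% nebulized solution for 5 min. Duration taken as time for inhibition to fall to 40%.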

Cavia porcellus [25] = test: as §5; assay type: functional, organism-based
How it was run: as §6

Cavia porcellus [26] = test: Inhibition of leukotriene E4 induced bronchoconstriction in anesthetized guinea pigs after intravenous administration at a dose of 10 mg/kg; assay type: functional
[27] = tested on: Cysteinyl leukotriene receptor (Cavia porcellus); test: Inhibitory activity to block binding of [3H]leukotriene D4 to LTD4 receptor sites in homogenized guinea pig lung at 10 uM
Cavia porcellus [28] = test: Inhibition of leukotriene E4 induced bronchoconstriction in anesthetized guinea pigs after aerosol administration as 1% solution; assay type: functional
[29] = target: T1, Cysteinyl leukotriene receptor 1 (Cavia porcellus); test: Inhibitory activity of compound to block binding of radiolabeled leukotriene D4 to receptor sites in homogenized guinea pig lung at 10 uM
How it was run: as §4

[30] = target: T1, Cysteinyl leukotriene receptor 1 (Cavia porcellus); test: Inhibition of leukotriene D4 induced bronchoconstriction in anesthetized guinea pigs after intravenous administration at a dose of 1 mg/kg; assay type: organism-based; set-up: dose 1 mg/kg
[31] = target: T2, Cysteinyl leukotriene receptor 1; test: In vitro activity to inhibit binding of [3H]- leukotriene D4 to receptor sites in guinea pig lung membrane; assay type: cell membranes
How it was run: as §4

Cavia porcellus [32] = species on record: Cavia porcellus; test: In vitro activity to inhibit SRS-A induced contraction of guinea pig ileum; remark: listed apart in the source

SMILES: CCCc1c(O)c(C(C)=O)cc(O)c1OCCCCCOc1cc2c(cc1C(C)=O)CCC(C(=O)O)O2 (stereo unspecified)
Inhibition [1]: 0% | inhibition [2]: 0%

SMILES: CCCc1c(OCCCCCOc2cc3c(cc2C(C)=O)CCC(C(=O)O)O3)ccc(C=O)c1O (stereo unspecified)
inhibition [29]: 0% | inhibition [30]: 0%

More lines, main results first:

pIC50 [6]: 4.44 | pIC50 [9]: 5.15 | inhibition [17]: 70% | pIC50 (Rattus norvegicus): 5.40 | pIC50 (Cavia porcellus [18]): 7.22 | pIC50 [21]: 5.40 | IC50 (Cavia porcellus [25]): 0.007 % conc
SMILES: CCCc1c(OCCCCCOc2cc3c(cc2C(C)=O)CCC(C(=O)O)O3)ccc(C(C)=O)c1O (stereo unspecified) [ABLUKAST]
Kb (Cavia porcellus [3]): 0.251 µM | ED50 (Cavia porcellus [4]): 3 mg/kg | inhibition (Cavia porcellus [5]): inactive | inhibition (Cavia porcellus [7]): inactive | ED50 (Cavia porcellus [8]): 5 mg/kg | inhibition (Cavia porcellus [10]): inactive | Duration (Cavia porcellus [11]): 40 min | ED50 (Cavia porcellus [12]): 5 mg/kg | Duration (Cavia porcellus [13]): 150 min | inhibition in vivo at 10 mg/kg (Cavia porcellus [14]): 93% | Duration (Cavia porcellus [15]): 40 min | Duration (Cavia porcellus [16]): 250 min | inhibition (Cavia porcellus [19]): inactive | ED50 (Cavia porcellus [20]): 1 mg/kg | Inhibition (Cavia porcellus [22]): 0.027% | Inhibition (Cavia porcellus [23]): 89% | Duration (Cavia porcellus [24]): 90 min

inhibition [27]: 88%
SMILES: CCCc1c(OCCCOc2c(C)c(C)c3c(c2C)CCC(C)(C(=O)O)O3)ccc(C(C)=O)c1O (stereo unspecified)
inhibition in vivo at 10 mg/kg (Cavia porcellus [26]): 99% | Inhibition (Cavia porcellus [28]): 53%

pIC50 [31]: 5.30 | pIC50 (Cavia porcellus [32]): 7.22
SMILES: CCCc1c(OCCCCCOc2cc3c(cc2C(C)=O)CC[C@@H](C(=O)O)O3)ccc(C(C)=O)c1O
Kb (Cavia porcellus [3]): 0.631 µM | ED50 (Cavia porcellus [4]): 4 mg/kg | ED50 (Cavia porcellus [12]): 3 mg/kg
